Square brackets hold non-standard residues; d marks the D form. Peptide text beside a SMILES is read from it. Nle = CCCC[C@H](N)C(=O)O
How the values were obtained:
[1] = biological target: T1, Delta-type opioid receptor (Rattus norvegicus, UniProt P33533); assay: Compound was tested for its binding affinity against opioid receptor delta using [3H]DPDPE as radioligand.
Summary of the method: (§1)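 Male Sprague-Dawley rat brain synaptosomes incubated with 0.62 pmol [3H]DPDPE in 50 mM HEPES pH 7.5, 5 mM MgCl2, 1 μM bestatin, bacitracin, 8% glycerol, soybean trypsin inhibitor, 100 μM PMSF; 2 h at 22 °C, duplicates. GF/C filtration, Tris-BSA washes, scintillation counting. 4-9 peptide concentrations over 2-3 log units, n = 3-8; Ki by Cheng-Prusoff.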

Mu-type opioid receptor [2] = biological target: T2, Mu-type opioid receptor (Rattus norvegicus, UniProt P33535); assay: Compound was tested for its binding affinity against opioid receptor mu using [3H]DAGO as radioligand.
[3] = biological target: T1, Delta-type opioid receptor; assay: Inhibition of [3H]DPDPE binding to Opioid receptor delta 1; summary of the method: as §1
Mu-type opioid receptor [4] = biological target: T2, Mu-type opioid receptor; assay: Inhibition of [3H]DAGO binding to rat Opioid receptor mu 1
[5] = Opioid receptor delta selectivity was defined as the ratio between Ki(opioid receptor mu)/Ki(opioid receptor delta); type: protein assay

T2 sequence (P33535 whole entry): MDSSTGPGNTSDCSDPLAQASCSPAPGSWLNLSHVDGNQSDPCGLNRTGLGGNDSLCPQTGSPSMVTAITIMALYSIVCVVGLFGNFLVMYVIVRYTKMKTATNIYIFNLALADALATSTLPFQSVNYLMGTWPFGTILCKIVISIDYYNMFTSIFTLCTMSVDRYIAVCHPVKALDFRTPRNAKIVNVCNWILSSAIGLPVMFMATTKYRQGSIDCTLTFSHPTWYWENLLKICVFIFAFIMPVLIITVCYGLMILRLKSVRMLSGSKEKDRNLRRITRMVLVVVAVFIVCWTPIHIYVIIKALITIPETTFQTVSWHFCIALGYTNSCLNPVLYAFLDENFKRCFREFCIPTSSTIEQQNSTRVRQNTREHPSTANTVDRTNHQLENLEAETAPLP
T1 sequence (P33533 whole entry): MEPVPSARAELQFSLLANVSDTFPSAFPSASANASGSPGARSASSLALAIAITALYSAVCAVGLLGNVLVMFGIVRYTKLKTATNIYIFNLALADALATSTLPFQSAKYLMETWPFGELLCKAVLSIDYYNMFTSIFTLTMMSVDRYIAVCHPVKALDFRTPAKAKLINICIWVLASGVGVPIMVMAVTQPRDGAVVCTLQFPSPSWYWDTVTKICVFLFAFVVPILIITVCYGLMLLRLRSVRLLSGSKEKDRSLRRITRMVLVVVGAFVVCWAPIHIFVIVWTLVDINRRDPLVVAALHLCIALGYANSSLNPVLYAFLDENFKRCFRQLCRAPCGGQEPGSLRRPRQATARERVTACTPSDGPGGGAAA

CSCC[C@H](NC(=O)[C@H](CC(C)C)NC(=O)[C@@H](Cc1cnc[nH]1)NC(=O)[C@H](Cc1ccccc1)NC(=O)[C@@H](CCSC)NC(=O)[C@@H](N)Cc1ccc(O)cc1)C(=O)N[C@@H](CC(=O)O)C(N)=O
Ki [1]: 2.77 nM
Ki (Mu-type opioid receptor [2]): 492 nM

CSCC[C@H](NC(=O)[C@H](CC(C)C)NC(=O)[C@H](Cc1c[nH]cn1)NC(=O)[C@H](Cc1ccccc1)NC(=O)[C@@H](CCSC)NC(=O)[C@@H](N)Cc1ccc(O)cc1)C(=O)N[C@H](CC(=O)O)C(N)=O
Ki [3]: 0.54 nM
Ki (Mu-type opioid receptor [4]): 124 nM

CSCC[C@H](NC(=O)[C@H](CC(C)C)NC(=O)[C@H](Cc1c[nH]cn1)NC(=O)[C@@H](Cc1ccccc1)NC(=O)[C@@H](CCSC)NC(=O)[C@@H](N)Cc1ccc(O)cc1)C(=O)N[C@@H](CC(=O)O)C(N)=O
Ki [1]: 39.6 nM
Selectivity [5]: 59
Ki (Mu-type opioid receptor [2]): 2350 nM

CSCC[C@H](NC(=O)[C@H](CC(C)C)NC(=O)[C@H](Cc1ccccc1)NC(=O)[C@@H](CCSC)NC(=O)[C@H](N)Cc1ccc(O)cc1)C(=O)N[C@@H](CC(=O)O)C(N)=O
Ki [3]: 477 nM
Ki (Mu-type opioid receptor [4]): 7410 nM

CSCC[C@@H](NC(=O)[C@H](CC(C)C)NC(=O)[C@H](Cc1ccccc1)NC(=O)[C@@H](CCSC)NC(=O)[C@@H](N)Cc1ccc(O)cc1)C(=O)N[C@@H](CC(=O)O)C(N)=O
Ki [3]: 25.8 nM
Ki (Mu-type opioid receptor [4]): 407 nM

CSCC[C@H](NC(=O)[C@H](CC(C)C)NC(=O)[C@@H](Cc1c[nH]cn1)NC(=O)[C@H](Cc1ccccc1)NC(=O)[C@@H](CCSC)NC(=O)[C@@H](N)Cc1ccc(O)cc1)C(=O)N[C@@H](CC(=O)O)C(N)=O
Selectivity [5]: 178

CSCC[C@H](NC(=O)[C@H](CC(C)C)NC(=O)[C@H](Cc1c[nH]cn1)NC(=O)[C@H](Cc1ccccc1)NC(=O)[C@@H](CCSC)NC(=O)[C@@H](N)Cc1ccc(O)cc1)C(=O)N[C@@H](CC(=O)O)C(N)=O
Selectivity [5]: 764

CSCC[C@H](NC(=O)[C@H](CC(C)C)NC(=O)[C@H](Cc1cnc[nH]1)NC(=O)[C@H](Cc1ccccc1)NC(=O)[C@@H](CCSC)NC(=O)[C@H](N)Cc1ccc(O)cc1)C(=O)N[C@@H](CC(=O)O)C(N)=O
Ki [1]: 544 nM
Ki (Mu-type opioid receptor [2]): 7410 nM

CSCC[C@@H](NC(=O)[C@H](CC(C)C)NC(=O)[C@H](Cc1c[nH]cn1)NC(=O)[C@H](Cc1ccccc1)NC(=O)[C@@H](CCSC)NC(=O)[C@@H](N)Cc1ccc(O)cc1)C(=O)N[C@@H](CC(=O)O)C(N)=O
Ki [3]: 0.96 nM
Ki (Mu-type opioid receptor [4]): 146 nM

CSCC[C@H](NC(=O)[C@H](CC(C)C)NC(=O)[C@H](Cc1ccccc1)NC(=O)[C@@H](C)NC(=O)[C@@H](N)Cc1ccc(O)cc1)C(=O)N[C@@H](CC(=O)O)C(N)=O
Ki [3]: 13.9 nM
Ki (Mu-type opioid receptor [4]): 567 nM

CSCC[C@H](NC(=O)[C@H](CC(C)C)NC(=O)[C@H](Cc1c[nH]cn1)NC(=O)[C@H](Cc1ccccc1)NC(=O)[C@@H](C)NC(=O)[C@@H](N)Cc1ccc(O)cc1)C(=O)N[C@@H](CC(=O)O)C(N)=O
Ki [1]: 0.36 nM
Selectivity [5]: 121
Ki (Mu-type opioid receptor [2]): 43.7 nM

CSCC[C@H](NC(=O)[C@H](CC(C)C)NC(=O)[C@H](Cc1cnc[nH]1)NC(=O)[C@H](Cc1ccccc1)NC(=O)[C@@H](CCSC)NC(=O)[C@@H](N)Cc1ccc(O)cc1)C(=O)N[C@@H](CC(=O)O)C(N)=O [DELTORPHIN A]
Ki [1]: 0.45 nM
Ki (Mu-type opioid receptor [2]): 344 nM

CSCC[C@H](NC(=O)[C@H](CC(C)C)NC(=O)[C@H](Cc1ccccc1)NC(=O)[C@@H](CCSC)NC(=O)[C@@H](N)Cc1ccc(O)cc1)C(=O)N[C@H](CC(=O)O)C(N)=O
Ki [3]: 9.46 nM
Ki (Mu-type opioid receptor [4]): 267 nM

CSCC[C@H](NC(=O)[C@H](CC(C)C)NC(=O)[C@H](Cc1ccccc1)NC(=O)[C@@H](CCSC)NC(=O)[C@@H](N)Cc1ccc(O)cc1)C(=O)N[C@@H](CC(=O)O)C(N)=O
Ki [3]: 12.6 nM
Ki (Mu-type opioid receptor [4]): 352 nM

CSCC[C@H](NC(=O)[C@H](CC(C)C)NC(=O)[C@H](Cc1c[nH]cn1)NC(=O)[C@H](Cc1ccccc1)NC(=O)[C@@H](CCSC)NC(=O)[C@H](N)Cc1ccc(O)cc1)C(=O)N[C@@H](CC(=O)O)C(N)=O
Selectivity [5]: 14

CSCC[C@H](NC(=O)[C@@H](CC(C)C)NC(=O)[C@H](Cc1c[nH]cn1)NC(=O)[C@H](Cc1ccccc1)NC(=O)[C@@H](CCSC)NC(=O)[C@@H](N)Cc1ccc(O)cc1)C(=O)N[C@@H](CC(=O)O)C(N)=O
Ki [3]: 58.5 nM
Ki (Mu-type opioid receptor [4]): 691 nM

CSCC[C@H](NC(=O)[C@@H](CC(C)C)NC(=O)[C@H](Cc1ccccc1)NC(=O)[C@@H](CCSC)NC(=O)[C@@H](N)Cc1ccc(O)cc1)C(=O)N[C@@H](CC(=O)O)C(N)=O
Ki [3]: 120 nM
Ki (Mu-type opioid receptor [4]): 330 nM

CSCC[C@H](NC(=O)[C@H](CC(C)C)NC(=O)[C@@H](Cc1ccccc1)NC(=O)[C@@H](CCSC)NC(=O)[C@@H](N)Cc1ccc(O)cc1)C(=O)N[C@@H](CC(=O)O)C(N)=O
Ki [3]: 742 nM
Ki (Mu-type opioid receptor [4]): 2250 nM

CCCC[C@H](NC(=O)[C@@H](N)Cc1ccc(O)cc1)C(=O)N[C@@H](Cc1ccccc1)C(=O)N[C@@H](Cc1c[nH]cn1)C(=O)N[C@@H](CC(C)C)C(=O)N[C@@H](CCSC)C(=O)N[C@@H](CC(=O)O)C(N)=O (H-Y[Nle]FHLMD-NH2)
Selectivity [5]: 272

From ChEMBL document CHEMBL1125419, “Stereospecificity of amino acid side chains in deltorphin defines binding to opioid receptors” (J Med Chem, 1992)
